The species named for data set [1] is Mus musculus. Description: Neuroprotection against BH4-induced mouse CATH.a cell death assessed as cell viability at >0.1 uM treated for 20 hrs prior to BH4 challenge for 24 hrs by LDH activity assay. Format: functional. Put shortly:
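CATH.a cells at 2.4 × 10⁴/well given graded concentrations for 20 h, then 200 μM BH4 for an additional 24 h. Medium LDH activity from NADH oxidation with pyruvate, pH 7.4, read at 340 nm over 5 min. At least duplicate cultures, % untreated control ± SEM, compared against BH4-treated group.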

Data set [2] has as its target T1, Nuclear factor erythroid 2-related factor 2 (Mus musculus) (UniProt Q60795).
T1 sequence (whole entry): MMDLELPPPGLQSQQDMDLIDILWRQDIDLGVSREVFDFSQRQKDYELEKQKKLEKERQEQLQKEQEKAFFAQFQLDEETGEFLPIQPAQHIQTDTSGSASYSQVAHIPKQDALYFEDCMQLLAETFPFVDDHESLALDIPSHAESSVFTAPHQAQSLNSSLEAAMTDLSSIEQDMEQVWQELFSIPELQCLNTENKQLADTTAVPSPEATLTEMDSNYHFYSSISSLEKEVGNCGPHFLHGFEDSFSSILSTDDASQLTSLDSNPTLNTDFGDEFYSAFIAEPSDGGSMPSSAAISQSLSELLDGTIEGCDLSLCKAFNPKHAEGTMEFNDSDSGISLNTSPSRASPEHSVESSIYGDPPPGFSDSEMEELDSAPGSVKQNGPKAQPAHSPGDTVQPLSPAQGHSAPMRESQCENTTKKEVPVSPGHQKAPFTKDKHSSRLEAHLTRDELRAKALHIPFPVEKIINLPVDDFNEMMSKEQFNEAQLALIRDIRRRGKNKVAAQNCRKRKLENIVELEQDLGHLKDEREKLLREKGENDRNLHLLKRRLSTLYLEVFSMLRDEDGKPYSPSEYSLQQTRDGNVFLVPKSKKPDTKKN
Description: Induction of Nrf2-dependent GCLC gene expression in mouse CATH.a cells at 0.1 uM after 6 hrs by RT-PCR analysis. Format: cell-based. Put shortly: (§1)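 CATH.a cells grown in RPMI 1640 with 8% horse serum and 4% FBS, exposed to graded concentrations for 6 h. mRNA analysed by RT-PCR with gene-specific primers, products run on 1% agarose gel, band densitometry normalized to GAPDH. At least duplicate cultures; fold induction versus untreated control ± SEM.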

A short description of data set [3]: Cytotoxicity against mouse CATH.a cells assessed as cell viability at 0.1 to 2 uM after 72 hrs by LDH activity assay. The data set is classed as cell-based. Put shortly: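 Seeded at 2.4 × 10⁴ CATH.a cells/well and exposed to the agent alone for 72 h. LDH in culture medium measured with 0.26 mM NADH, 2.87 mM pyruvate in 100 mM potassium phosphate pH 7.4; absorbance at 340 nm followed 5 min at 2 s intervals, room temperature. Duplicate cultures minimum; % untreated control ± SEM.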

In data set [4] the target is T1, Nuclear factor erythroid 2-related factor 2 (Mus musculus). As to the kind of experiment: Induction of Nrf2-dependent GCLM protein expression in mouse CATH.a cells after 24 hrs by western blot analysis. The data set is classed as cell-based. The essentials:
(§2)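 Cells (CATH.a) exposed to graded concentrations for 24 h, lysed in RIPA buffer with protease inhibitors. Equal protein separated on 10% SDS gel, blotted; primary antibodies overnight at 4 °C, HRP secondary, chemiluminescence. Densitometry normalized to β-actin. At least duplicate cultures, fold of untreated control ± SEM.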
(In western blotting, separated proteins are transferred to a membrane and probed.)

Data set [5] can be described thus: Cytotoxicity against mouse CATH.a cells assessed as cell viability at 0.1 to 2 uM after 72 hrs by ATP assay. Format: cell-based. Put shortly:
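CATH.a cells seeded at 2.4 × 10⁴ cells/well, exposed to the agent alone for 72 h. Viability read as cellular ATP by CellTiter-Glo luminescence (2 min lysis, 10 min room temperature, 1 min read). At least duplicate cultures, percent of untreated control ± SEM.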

The test system of data set [6] is Mus musculus. As to the kind of experiment: Inhibition of motor deficits in MPTP-induced C57Bl/6 mouse parkinson's disease model assessed as time taken to turn around at 10 mg/kg/day, po for 3 days administered first dose at 24 hrs prior to first injection of 4X 20 mg/kg, ip MPTP challenge by vertical grid test (reference value: 12.4 +/-1.8 s). Format: functional.

The subject of data set [7] is Mus musculus. As to the kind of experiment: Inhibition of motor deficits in MPTP-induced C57Bl/6 mouse parkinson's disease model assessed as total time taken on grid apparatus at 10 mg/kg/day, po for 3 days administered first dose at 24 hrs prior to first injection of 4X 20 mg/kg, ip MPTP challenge by vertical grid test (reference value: 34.8 +/-5.4s). The data set is classed as functional.

The target of data set [8] is T1, Nuclear factor erythroid 2-related factor 2 (Mus musculus). Description: Induction of Nrf2-dependent GCLC protein expression in mouse CATH.a cells at 0.1 uM after 24 hrs by western blot analysis. The data set is classed as cell-based. Put shortly:
as §2

The target is the same in data set [9]. Description: Induction of Nrf2-dependent NQO1 protein expression in mouse CATH.a cells at 0.1 uM after 24 hrs by western blot analysis. The data set is classed as cell-based. The essentials:
as §2

Data set [10] shares this target. Description: Induction of Nrf2-dependent NQO1 gene expression in mouse CATH.a cells at 0.1 uM after 6 hrs by RT-PCR analysis. The data set is classed as cell-based. The essentials:
as §1

Data set [11] shares this target. Description: Induction of Nrf2-dependent GCLC gene expression in mouse CATH.a cells at 2 uM after 6 hrs by RT-PCR analysis relative to control. Format: cell-based. The essentials:
as §1

Data set [12] has the same target. As to the kind of experiment: Induction of Nrf2-dependent GCLC gene expression in mouse CATH.a cells at 10 uM after 6 hrs by RT-PCR analysis relative to control. Format: cell-based. Put shortly:
as §1

The target is the same in data set [13]. As to the kind of experiment: Activation of Nrf2 in mouse CATH.a cells assessed as increase in total Nrf2 protein level after 24 hrs by western blot analysis. Format: cell-based. The essentials:
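CATH.a cells (RPMI 1640, 8% horse serum, 4% FBS, 37 °C, 5% CO2) exposed to various concentrations for 24 h. Whole-cell lysate in RIPA buffer with protease inhibitors, 10% SDS-PAGE, Nrf2 immunoblot, chemiluminescence, densitometry normalized to β-actin. At least duplicate cultures, averaged, fold of untreated control ± SEM.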

The target is the same in data set [14]. As to the kind of experiment: Induction of Nrf2-dependent HO1 protein expression in mouse CATH.a cells at 1 to 10 uM after 24 hrs by western blot analysis relative to control. The data set is classed as cell-based. The essentials:
as §2

For data set [15] the target is unchanged. Description: Induction of Nrf2 nuclear translocation in mouse CATH.a cells after 3 hrs by western blot analysis. The data set is classed as cell-based. The essentials:
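Mouse DAergic CATH.a cells treated at various concentrations for 3 h. Nuclei isolated by hypotonic HEPES buffer/NP-40 lysis, then nuclear proteins extracted in 400 mM NaCl HEPES buffer. Nrf2 Western blot with lamin B as nuclear marker, chemiluminescent detection, densitometry. At least duplicate cultures, expressed as fold induction over untreated control ± SEM.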

Data set [16] shares this target. As to the kind of experiment: Induction of Nrf2-dependent HO1 protein level in mouse BV-2 cells at 20 uM after 24 hrs by sandwich ELISA. The data set is classed as cell-based. The essentials: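 Murine BV-2 microglia in DMEM/10% FBS, 2.0 × 10⁴ cells per well, treated at 20 μM for 24 h in triplicate. Lysates in NP-40 Tris buffer (pH 8.0) diluted tenfold; HO-1 measured by sandwich ELISA with HRP-streptavidin and Amplex Red fluorescence (ex 530/em 590 nm). Expressed as % of 0.04% DMSO vehicle control ± SEM; sulforaphane 5 μM as reference.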
A general note: ELISA stands for enzyme-linked immunosorbent assay.

Structures are written as SMILES. The source made the active and inactive calls. The rule behind the calls is not given here.

As to `COc1ccccc1S(=O)(=O)/C=C/c1ccccc1Cl`, the outcome in data set [1] was Active. Moreover, the outcome in [2], in data set [8], in data set [9] and in data set [10] was inactive. For the same molecule, the Activity entry was “Non-toxic” in data set [3]; “Dose-dependent effect” in data set [4]; “Non-toxic” in [5]; “Dose-dependent effect” in data set [13]; “Dose-dependent effect” in [15]; 382% in data set [16]. Moreover, the Time in [6] is given as 4 s; in data set [7] it was 10.3 s. Moreover, the fold change (FC) in [11] stood at 1.41; in data set [12] it was 2.64; in data set [14] it was 3.

The values are drawn from ChEMBL document CHEMBL3124841, “Discovery of vinyl sulfones as a novel class of neuroprotective agents toward Parkinson's disease therapy” (J Med Chem, 2014).
